≈ marks a conversion by molar mass, not a printed value.
How the values were obtained:
[1] = molecular target: T1, Amine oxidase [flavin-containing] A (Rattus norvegicus, UniProt P21396); test: Inhibition of Monoamine oxidase A from rat liver mitochondria
T1 sequence (P21396 whole entry): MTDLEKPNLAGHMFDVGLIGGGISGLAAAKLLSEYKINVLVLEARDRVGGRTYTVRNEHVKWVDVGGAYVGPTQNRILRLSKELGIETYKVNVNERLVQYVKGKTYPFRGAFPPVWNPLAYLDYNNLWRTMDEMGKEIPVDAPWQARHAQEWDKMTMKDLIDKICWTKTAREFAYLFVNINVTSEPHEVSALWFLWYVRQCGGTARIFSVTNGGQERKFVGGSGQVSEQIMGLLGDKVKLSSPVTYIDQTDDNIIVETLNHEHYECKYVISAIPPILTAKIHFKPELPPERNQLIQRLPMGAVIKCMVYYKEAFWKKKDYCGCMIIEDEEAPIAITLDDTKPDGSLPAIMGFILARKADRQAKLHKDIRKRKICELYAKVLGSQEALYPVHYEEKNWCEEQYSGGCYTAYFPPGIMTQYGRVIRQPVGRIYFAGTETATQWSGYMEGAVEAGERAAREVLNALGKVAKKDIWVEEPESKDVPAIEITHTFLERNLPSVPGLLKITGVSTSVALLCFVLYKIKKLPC
Outline: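 Rat liver mitochondria from differential centrifugation, in 50 mM phosphate buffer pH 7.4. Preincubated with inhibitor (10⁻⁸–10⁻³ or 10⁻⁴ M) for 60 min at 37 °C. MAO-A activity measured radiometrically as ¹⁴C-aldehyde formed from 0.1 mM [¹⁴C]-5-hydroxytryptamine creatinine sulfate; IC50 reported.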

[2] = tested on: Mycobacterium tuberculosis; test: In vitro inhibition of Mycobacterium tuberculosis H37Rv, determined at 2 ug/mL; format: functional
Outline: (§1)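 M. tuberculosis H37Rv (Pasteur) grown twice for 1 week each in Dubos broth at 37 °C, washed, then filtered to remove clumps. 25 × 10⁴ CFU per well in RPMI 1640 with 5 mM HEPES, 2 mM L-glutamine and 2% FBS. Compound added from DMSO stock; 5,6-[³H]-uracil added at 24 h, then 18 h at 37 °C.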

[3] = tested on: Mycobacterium tuberculosis; test: In vitro inhibition of Mycobacterium tuberculosis H37Rv, determined at 0.2 ug/mL; format: functional; outline: as §1
[4] = molecular target: T2, Amine oxidase [flavin-containing] B (Rattus norvegicus, UniProt P19643); test: Inhibition of Monoamine oxidase B from rat liver mitochondria
T2 sequence (P19643 whole entry): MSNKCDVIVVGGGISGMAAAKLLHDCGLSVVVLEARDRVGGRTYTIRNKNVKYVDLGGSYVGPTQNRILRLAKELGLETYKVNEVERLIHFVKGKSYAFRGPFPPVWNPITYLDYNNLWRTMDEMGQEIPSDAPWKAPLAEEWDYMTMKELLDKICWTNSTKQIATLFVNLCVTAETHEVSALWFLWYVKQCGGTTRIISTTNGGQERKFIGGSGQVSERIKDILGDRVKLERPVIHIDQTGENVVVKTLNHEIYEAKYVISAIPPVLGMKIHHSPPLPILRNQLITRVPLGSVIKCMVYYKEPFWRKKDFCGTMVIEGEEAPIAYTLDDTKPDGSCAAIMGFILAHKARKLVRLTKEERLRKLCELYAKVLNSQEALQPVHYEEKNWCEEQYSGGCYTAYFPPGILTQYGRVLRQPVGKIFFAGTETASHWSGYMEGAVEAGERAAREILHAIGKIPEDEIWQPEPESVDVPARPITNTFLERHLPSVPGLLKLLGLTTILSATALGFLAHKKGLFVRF
Outline: (§2)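 Rat liver mitochondria from differential centrifugation, in 50 mM phosphate buffer pH 7.4. Preincubated with inhibitor (10⁻⁸–10⁻³ or 10⁻⁴ M) for 60 min at 37 °C. MAO-B activity measured radiometrically as ¹⁴C-aldehyde formed from 10 μM [¹⁴C]-phenylethylamine; IC50 reported.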

[5] = tested on: Mycobacterium tuberculosis; test: In vitro inhibition of Mycobacterium tuberculosis H37Rv, determined at 20 ug/mL; format: functional; outline: as §1
[6] = tested on: Mycobacterium tuberculosis; test: Minimal inhibitory activity of compound against Mycobacterium tuberculosis H37Rv; format: functional
Outline: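 Same H37Rv [³H]-uracil incorporation assay: compound at final 20, 2.0 and 0.2 μg/mL, 24 h, then 1 μCi 5,6-[³H]-uracil for 18 h at 37 °C, harvested on filters, scintillation counted, triplicate. MIC50 is the concentration giving 50% reduction in cpm versus drug-free plate at the same bacterial dilution.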

[7] = molecular target: T2, Amine oxidase [flavin-containing] B; test: Inhibitory activity against Monoamine oxidase B isolated from rat liver mitochondria using [14C]phenylethylamine; NI denotes no inhibition at 1000 uM; outline: as §2

| SMILES | IC50 [1] | inhibition at 2 µg/mL [2] | inhibition at 0.2 µg/mL [3] | IC50 [4] | inhibition at 20 µg/mL [5] | MIC50 [6] | IC50 [7] |
| --- | --- | --- | --- | --- | --- | --- | --- |
| Cn1c2ccccc2c2nnc(N)c(-c3ccccc3)c21 | 28.2 µM | 25.5% | 2.3% | ~1000 µM | 40.2% |  |  |
| Cn1c2ccccc2c2nnc(N)c(-c3cccc(Br)c3)c21 | 63.1 µM | 0% | 0% | 100 µM | 60.1% |  |  |
| CCn1c2ccccc2c2nnc(N)c(-c3ccc(C(C)C)cc3)c21 | 100 µM | 10.5% | 0% | 15.8 µM | 94.3% | 10.5 µg/mL (≈ 31.7 µM) |  |
| CO[C@H]1/C=C/O[C@@]2(C)Oc3c(C)c(O)c4c(O)c(c(/C=N/N5CCN(C)CC5)c(O)c4c3C2=O)NC(=O)/C(C)=C\C=C\[C@H](C)[C@H](O)[C@@H](C)[C@@H](O)[C@@H](C)[C@H](OC(C)=O)[C@@H]1C [RIFAMPIN] |  | 91.7% | 54.8% |  | 94.3% | 0.1 µg/mL (≈ 0.122 µM) |  |
| CC(C)c1ccc(-c2c(N)nnc3c4ccccc4n(CCN(C)C)c23)cc1 | 1000 µM | 0% | 0% |  | 20.4% |  | No inhibition |
| CC(C)c1ccc(-c2c(N3C(=O)c4ccccc4C3=O)nnc3c4ccccc4n(C)c23)cc1 |  |  |  |  | 0% |  |  |
| Cc1ccc2c(c1)c1nnc(N)c(-c3ccc(C(C)C)cc3)c1n2C |  | 0% | 0% |  | 40.5% |  |  |
| Nc1[nH]nc2c3ccccc3nc-2c1-c1ccccc1Cl | 316 µM | 0% | 0% |  | 35% |  | No inhibition |
| Cn1c2ccccc2c2nnc(O)c(-c3ccccc3)c21 |  |  |  |  | 0% |  |  |
| Cn1c2ccccc2c2nnc(N)c(-c3ccccc3Cl)c21 | ~1000 µM | 0% | 0% | ~1000 µM | 3.1% |  |  |
| CCn1c2ccccc2c2nnc(N)c(-c3ccccc3Cl)c21 | ~1000 µM | 0% | 0% | ~1000 µM | 15.9% |  |  |
| Nc1[nH]nc2c3cc(Br)ccc3nc-2c1-c1ccccc1 | 63.1 µM | 44.3% | 9.2% | 25.1 µM | 91.4% | 4.17 µg/mL (≈ 12.3 µM) |  |
| Nc1nnc2c3ccccc3n(Cc3ccccc3)c2c1-c1ccccc1Cl | 17.8 µM | 0% | 0% | 35.4 µM | 50.8% |  |  |
| COc1ccc(-c2c3nc4ccccc4c-3n[nH]c2N)cc1 |  | 0% | 0% |  | 30.2% | 14.9 µg/mL (≈ 51.2 µM) |  |
| CC(C)c1ccc(-c2c(N)nnc3c4ccccc4n(C)c23)cc1 | 14.1 µM | 63.6% | 21.3% | 316 µM | 88% | 1.42 µg/mL (≈ 4.49 µM) |  |
| CCCn1c2ccccc2c2nnc(N)c(-c3ccc(C(C)C)cc3)c21 |  | 0% | 0% |  | 20% |  |  |

| SMILES | IC50 [1] | inhibition at 2 µg/mL [2] | inhibition at 0.2 µg/mL [3] | IC50 [4] | inhibition at 20 µg/mL [5] | MIC50 [6] | IC50 [7] |
| --- | --- | --- | --- | --- | --- | --- | --- |
| CC(C)c1ccc(-c2c3nc4ccc(Br)cc4c-3n[nH]c2N)cc1 | 63 µM | 56.3% | 7.1% | 79 µM | 88.5% | 1.77 µg/mL (≈ 4.64 µM) |  |
| CC(C)c1ccc(-c2c(O)nnc3c4ccccc4n(C)c23)cc1 |  |  |  |  | 0% |  |  |
| Nc1nnc2c3ccccc3n(Cc3ccccc3)c2c1-c1ccccc1 |  | 0% | 0% |  | 20.7% |  |  |
| CC(=O)N(C(C)=O)c1nnc2c3ccccc3n(C)c2c1-c1ccccc1 |  |  |  |  | 0% |  |  |
| CN(C)c1ccc(-c2c3nc4ccccc4c-3n[nH]c2N)cc1 | 79.4 µM | 10% | 5.2% | ~1000 µM | 66% |  |  |
| Nc1[nH]nc2c3ccccc3nc-2c1-c1cccc(Br)c1 |  | 0% | 0% |  | 32% |  |  |
| Oc1[nH]nc2c3ccccc3nc-2c1-c1ccccc1 |  |  |  |  | 0% |  |  |
| CC(C)c1ccc(-c2c3nc4ccccc4c-3n[nH]c2N)cc1 | > 1000 µM | 32.9% | 8.7% | > 1000 µM | 61.9% | 12.6 µg/mL (≈ 41.8 µM) |  |
| Cc1ccc(-c2c(N)nnc3c4ccccc4n(C)c23)cc1 |  | 0% | 0% |  | 62.3% |  |  |
| CC(C)c1ccc(-c2c(N)nnc3c4cc(Br)ccc4n(C)c23)cc1 |  | 0% | 0% |  | 60.7% | 17.1 µg/mL (≈ 43.3 µM) |  |
| Cn1c2ccccc2c2nnc(NC=O)c(-c3ccccc3)c21 |  |  |  |  | 0% |  |  |
| Cn1c2ccc(Br)cc2c2nnc(N)c(-c3ccccc3)c21 |  | 0% | 0% |  | 54.2% |  |  |
| Cc1ccc(-c2c3nc4ccccc4c-3n[nH]c2N)cc1 | 31.6 µM | 0% | 0% | 158 µM | 40.5% | 16.5 µg/mL (≈ 60.1 µM) |  |
| NNC(=O)c1ccncc1 [ISONIAZID] |  | 59.1% | 49.7% |  | 68.7% | 0.25 µg/mL (≈ 1.82 µM) |  |
| Nc1[nH]nc2c3ccccc3nc-2c1-c1ccccc1F | 631 µM | 0% | 0% |  | 40.3% |  | No inhibition |

Reference: ChEMBL document CHEMBL1149191, “Novel pyridazino[4,3-b]indoles with dual inhibitory activity against Mycobacterium tuberculosis and monoamine oxidase” (J Med Chem, 2004)
